In ChEMBL document CHEMBL4390639, “Design, Synthesis, and Biological Evaluation of Novel Allosteric Protein Disulfide Isomerase Inhibitors” (J Med Chem, 2019):
Activity calls are given as the source filed them. The rule behind the calls is not given here.

Assays:
[1] = target: T1, Protein disulfide-isomerase (Homo sapiens, UniProt P07237); test: Inhibition of recombinant human N-terminal His-tagged PDI expressed in Escherichia coli BL21 (DE3) pLysS assessed as reduction in enzyme-mediated bovine insulin aggregation
[2] = system: U-87 MG; test: Cytotoxicity against human U87MG cells assessed as inhibition of cell growth measured after 72 hrs by MTT assay; type: functional, cell-based, U-87MG ATCC; conditions: Homo sapiens, U-87 MG, 72 h; read-out: IC50
How it was run: (§1)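 A172 and NU04 cells were seeded at 4000 cells/well and U87MG at 5000 cells/well, incubated overnight at 37 °C, 5% CO2, then exposed to compound or vehicle for 72 h. MTT (3 mg/mL) was added for 4 h, formazan was dissolved in DMSO, and absorbance was read at 570 nm. IC50 came from nonlinear regression; mean ± SD of at least three experiments.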

[3] = system: A 172; test: Cytotoxicity against human A172 cells assessed as inhibition of cell growth measured after 72 hrs by MTT assay; type: functional, cell-based; conditions: Homo sapiens, A 172, 72 h; read-out: IC50; how it was run: as §1
[4] = Cytotoxicity against human NU04 cells assessed as inhibition of cell growth measured after 72 hrs by MTT assay; type: functional, cell-based; conditions: Homo sapiens, 72 h; read-out: IC50; how it was run: as §1
[5] = system: U-87 MG; test: Cytotoxicity against human U87MG cells assessed as inhibition of cell proliferation at <IC50 treated for 24 hrs and measured after 10 days by colony formation assay relative to control
[6] = system: U-87 MG; test: Cytotoxicity against human U87MG cells assessed as inhibition of cell proliferation at <IC50 measured after 72 hrs by MTT assay relative to control; type: functional, U-87MG ATCC
[7] = target: T1, Protein disulfide-isomerase; test: Inhibition of recombinant human N-terminal His-tagged PDI expressed in Escherichia coli BL21 (DE3) pLysS at 100 uM measured after 1 hr by ANS dye based fluorescence spectra analysis
How it was run: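 ANS spectral scan: PDI incubated with 100 μM compounds or matching DMSO in TBS for 1 h at 37 °C. ANS then added and incubated 20 min at 25 °C in the dark. Fluorescence spectrum recorded with excitation 370 nm, emission 400–700 nm.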
Target sequence in this assay (P07237 18-508 limits assumed): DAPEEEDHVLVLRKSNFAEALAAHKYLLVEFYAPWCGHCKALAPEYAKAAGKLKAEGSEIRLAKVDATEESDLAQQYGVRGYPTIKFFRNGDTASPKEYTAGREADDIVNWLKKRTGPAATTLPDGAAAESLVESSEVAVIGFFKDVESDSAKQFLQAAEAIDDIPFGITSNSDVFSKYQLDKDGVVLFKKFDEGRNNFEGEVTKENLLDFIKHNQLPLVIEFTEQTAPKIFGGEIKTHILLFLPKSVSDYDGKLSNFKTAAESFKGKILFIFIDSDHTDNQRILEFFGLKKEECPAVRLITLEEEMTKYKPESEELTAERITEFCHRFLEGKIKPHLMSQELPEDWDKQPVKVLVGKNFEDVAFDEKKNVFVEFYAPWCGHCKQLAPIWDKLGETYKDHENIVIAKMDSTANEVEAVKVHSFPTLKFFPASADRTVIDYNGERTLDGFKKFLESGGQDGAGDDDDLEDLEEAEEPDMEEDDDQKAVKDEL

## COC(=O)c1cccc(/C=C/C(=O)c2ccc(CO)c(Br)c2)c1
[1]
  IC50: 130 nM
[2]
  IC50: 13.6 µM
[3]
  IC50: 20.6 µM
[4]
  IC50: 17.2 µM
[5]
  inhibition (INH): >50%

## N#Cc1ccc(/C=C/C(=O)c2ccc(F)c(O)c2)cc1
[1]
  IC50: 1830 nM

## COC(=O)c1cccc(/C=C/C(=O)c2ccc(NS(=O)(=O)c3ccc([N+](=O)[O-])cc3)cc2)c1
[1]
  IC50: > 100000 nM

## N#Cc1cccc(/C=C/C(=O)c2ccc(Cl)c(F)c2)c1
[1]
  IC50: > 500000 nM

## Nc1ccc(C(=O)/C=C/c2cccc(C(=O)O)c2)cc1
[1]
  IC50: > 100000 nM

## O=C(O)c1cccc(/C=C/C(=O)c2cccc(O)c2)c1
[1]
  IC50: 10200 nM

## COc1cc(C(=O)/C=C/c2cccc(C#N)c2)ccc1O
[1]
  IC50: 2720 nM

## N#Cc1cccc(/C=C/C(=O)c2cccc(O)c2)c1
[1]
  IC50: 1870 nM

## N#Cc1cccc(/C=C/C(=O)c2ccc(F)cc2O)c1
[1]
  IC50: 2370 nM

## CCCCN(CCCC)S(=O)(=O)c1ccc(C(=O)/C=C/c2cccc(C#N)c2)cc1
[1]
  IC50: 1340 nM
[2]
  IC50: 17 µM
[3]
  IC50: 67.3 µM
[4]
  IC50: 15.5 µM
[6]
  inhibition (INH): >50%

## COc1ccc(C(=O)/C=C/c2cccc(C(=O)O)c2)cc1O
[1]
  IC50: > 100000 nM

## O=C(/C=C/c1cccc(O)c1)c1ccccc1O
[1]
  inhibition: inactive

## CC1(C)OB(c2ccc(/C=C/C(=O)c3ccccc3)cc2)OC1(C)C
[1]
  IC50: 2200 nM

## N#Cc1ccc(/C=C/C(=O)c2ccc(O)c(F)c2)cc1
[1]
  IC50: 210 nM
[2]
  IC50: 29 µM
[3]
  IC50: 28.4 µM
[4]
  IC50: 15.8 µM
[6]
  inhibition (INH): >50%

## N#Cc1cccc(/C=C/C(=O)c2ccc(NS(=O)(=O)c3ccc([N+](=O)[O-])cc3)cc2)c1
[1]
  IC50: 8510 nM

## CCCCN(CCCC)S(=O)(=O)c1ccc(C(=O)/C=C/c2cccc(C(=O)OC)c2)cc1
[1]
  IC50: > 100000 nM

## CCCN(CCC)S(=O)(=O)c1ccc(C(=O)/C=C/c2cccc(C#N)c2)cc1
[1]
  IC50: 820 nM
[2]
  IC50: 25.6 µM
[3]
  IC50: 35 µM
[4]
  IC50: 26.6 µM
[6]
  inhibition (INH): >50%

## O=C(/C=C/c1cccc(O)c1)c1ccc(OC(=O)c2cccs2)cc1
[1]
  IC50: 1750 nM

## N#Cc1ccc(/C=C/C(=O)c2ccc(O)c(C(F)(F)F)c2)cc1
[1]
  IC50: 1110 nM
[2]
  IC50: 26.4 µM
[3]
  IC50: 33.7 µM
[4]
  IC50: 10.4 µM
[6]
  inhibition (INH): >50%

## COC(=O)c1cccc(/C=C/C(=O)c2ccc(O)c(C(F)(F)F)c2)c1
[1]
  IC50: 490 nM
[2]
  IC50: 11.6 µM
[3]
  IC50: 35 µM
[4]
  IC50: 10.3 µM
[5]
  inhibition (INH): >50%

## O=C(/C=C/c1ccccc1C(F)(F)F)c1ccc(O)cc1
[1]
  IC50: 1670 nM

## COc1ccc(/C=C/C(=O)c2ccc(NC(=O)c3cccs3)cc2)cc1
[1]
  IC50: > 500000 nM

## O=C(/C=C/c1ccc(Br)cc1)c1cccc(O)c1
[1]
  IC50: 400 nM
[2]
  IC50: 76.3 µM
[3]
  IC50: 67.8 µM
[4]
  IC50: 26.2 µM
[5]
  inhibition (INH): >50%

## COC(=O)c1cccc(/C=C/C(=O)c2ccc(O)cc2)c1
[1]
  IC50: 400 nM
[2]
  IC50: 28.8 µM
[3]
  IC50: 32.3 µM
[4]
  IC50: 30.6 µM
[6]
  inhibition (INH): >50%

## N#Cc1ccc(/C=C/C(=O)c2ccc(O)cc2)cc1
[1]
  IC50: 740 nM
[2]
  IC50: 15.1 µM
[3]
  IC50: 20 µM
[4]
  IC50: 12.8 µM
[5]
  inhibition (INH): >50%

## O=C(/C=C/c1ccc(O)cc1)c1ccccc1O
[1]
  inhibition: inactive

## COc1ccc(/C=C/C(=O)c2ccc(O)cc2)cc1
[1]
  IC50: 1740 nM

## O=C(O)c1cccc(/C=C/C(=O)c2ccc(NS(=O)(=O)c3ccc([N+](=O)[O-])cc3)cc2)c1
[1]
  IC50: 4000 nM

## N#Cc1cccc(/C=C/C(=O)c2ccc(N3CCCCC3)cc2)c1
[1]
  IC50: > 500000 nM

## N#Cc1cccc(/C=C/C(=O)c2ccc(N3CCOCC3)cc2)c1
[1]
  IC50: > 500000 nM

## N#Cc1ccc(/C=C/C(=O)c2ccc(F)cc2O)cc1
[1]
  IC50: 1800 nM

## N#Cc1cccc(/C=C/C(=O)c2cnccn2)c1
[1]
  IC50: > 500000 nM
[7]
  inhibition: inactive

## O=C(O)c1cccc(/C=C/C(=O)c2ccc(N3CCOCC3)cc2)c1
[1]
  IC50: > 100000 nM

## O=C(O)c1cccc(/C=C/C(=O)c2ccc(O)c(F)c2)c1
[1]
  IC50: 9100 nM

## COc1cccc(C(=O)/C=C/c2cccc(C#N)c2)c1
[1]
  IC50: 8130 nM

## O=C(/C=C/c1ccc(C(F)(F)F)cc1)c1ccc(O)cc1
[1]
  IC50: 2560 nM

## COc1ccc(C(=O)/C=C/c2cccc(C#N)c2)cc1OC
[1]
  IC50: > 100000 nM

## N#Cc1cccc(/C=C/C(=O)c2ccc(O)c(C(F)(F)F)c2)c1
[1]
  IC50: 2000 nM

## N#Cc1cccc(/C=C/C(=O)c2ccc(S(=O)(=O)Nc3ccccc3)cc2)c1
[1]
  IC50: 1110 nM
[2]
  IC50: 48.5 µM
[3]
  IC50: 28.9 µM
[4]
  IC50: 18.7 µM
[6]
  inhibition (INH): >50%

## N#Cc1cccc(/C=C/C(=O)c2ccc(Br)cc2)c1
[1]
  IC50: 1660 nM

## CCCN(CCC)S(=O)(=O)c1ccc(C(=O)/C=C/c2cccc(C(=O)OC)c2)cc1
[1]
  IC50: > 100000 nM

## O=C(/C=C/c1cccc(O)c1)c1ccc(NS(=O)(=O)c2cccs2)cc1
[1]
  IC50: 11100 nM

## COC(=O)c1cccc(/C=C/C(=O)c2ccc(OC)c(O)c2)c1
[1]
  IC50: 47800 nM

## O=C(O)c1cccc(/C=C/C(=O)c2ccc(O)c(C(F)(F)F)c2)c1
[1]
  IC50: 4090 nM

## O=C(/C=C/c1ccccc1O)c1ccccc1O
[1]
  inhibition: inactive

## N#Cc1cccc(/C=C/C(=O)c2ccc(B(O)O)cc2)c1
[1]
  IC50: 830 nM
[2]
  IC50: 24.3 µM
[3]
  IC50: 20.2 µM
[4]
  IC50: 13 µM
[6]
  inhibition (INH): >50%

## O=C(/C=C/c1ccc(B(O)O)cc1)c1ccccc1
[1]
  IC50: 1250 nM
[2]
  IC50: 31.2 µM
[3]
  IC50: 32.1 µM
[4]
  IC50: 22.9 µM
[6]
  inhibition (INH): >50%

## N#Cc1cccc(/C=C/C(=O)c2ccc(N)cc2)c1
[1]
  IC50: > 500000 nM

## O=C(/C=C/c1cccc(C(F)(F)F)c1)c1ccc(O)cc1
[1]
  IC50: 1560 nM

## COc1ccc(C(=O)/C=C/c2cccc(C#N)c2)cc1O
[1]
  IC50: 10900 nM

## CCN(CC)S(=O)(=O)c1ccc(C(=O)/C=C/c2cccc(O)c2)cc1
[1]
  IC50: 1290 nM
[2]
  IC50: 40.7 µM
[3]
  IC50: 31.2 µM
[4]
  IC50: 19.2 µM
[5]
  inhibition (INH): >50%

## O=C(/C=C/c1cccc(O)c1)c1ccc(NC(=O)c2cccs2)cc1
[1]
  IC50: 5740 nM

## O=C(/C=C/c1ccc(-n2cnc3ccccc32)cc1)c1cccc(O)c1
[1]
  IC50: 230 nM
[2]
  IC50: 10.8 µM
[3]
  IC50: 10.7 µM
[4]
  IC50: 9.9 µM
[6]
  inhibition (INH): >50%

## O=C(/C=C/c1cccc(C(F)(F)F)c1)c1cnccn1
[1]
  IC50: 9570 nM
